Laboratory results: ChEMBL document CHEMBL1127788, “Iodinated 2-aminotetralins and 3-amino-1-benzopyrans: ligands for dopamine D2 and D3 receptors” (J Med Chem, 1994)

What was measured:
D(2) dopamine receptor [1] = target: T1, D(2) dopamine receptor (Homo sapiens, UniProt P14416); experiment: Tested for the inhibitory activity against Dopamine D2 receptor in infected Sf9 cells; assay type: cell-based
Method in brief: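 Membranes from Sf9 cells infected with AcMNPVrD2 baculovirus (non-G-protein coupled, low-affinity D2). Drugs up to 10^-5 M displace 0.1 nM [125I]-NCQ298 in 50 mM Tris pH 7.4, 120 mM NaCl, protease inhibitors, BSA 1 mg/mL. Incubation 30 min at 37 °C, filtration, gamma counting. Nonspecific binding with 10 μM (+)-butaclamol or 1 μM 7-OH-DPAT. Ki by nonlinear least-squares fitting.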

[2] = target: T2, Sigma non-opioid intracellular receptor 1 (Rattus norvegicus, UniProt Q9R0C9); experiment: Tested for the inhibitory activity against sigma receptor rat cerebellar
T2 sequence (Q9R0C9 whole entry): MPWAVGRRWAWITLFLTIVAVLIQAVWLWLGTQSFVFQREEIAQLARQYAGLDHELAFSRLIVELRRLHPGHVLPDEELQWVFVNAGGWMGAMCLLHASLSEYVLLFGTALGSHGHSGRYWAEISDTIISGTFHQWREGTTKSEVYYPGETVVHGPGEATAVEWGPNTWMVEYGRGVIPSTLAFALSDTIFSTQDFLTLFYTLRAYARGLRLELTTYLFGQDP
Method in brief: (§1)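 Rat cerebellar homogenate (65–75 μg) with 0.3–0.5 nM [125I]-S-(-)-trans-7-OH-PIPAT plus 15 nM spiperone and varying inhibitor, 20 min at 25 °C. Nonspecific binding: 10 μM haloperidol. Vacuum filtration through PEI-presoaked glass fiber filters, washed with ice-cold 50 mM Tris-HCl pH 7.4.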

D(2) dopamine receptor [3] = target: T1, D(2) dopamine receptor; experiment: Tested for the inhibitory activity against D2H (high-affinity states) receptor in infected HEK 293 cells.; assay type: cell-based, HEK293
Method in brief: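 Competition binding on membranes of HEK293 cells expressing dopamine D2 receptors in high-affinity (G-protein coupled) states. Radioligand [125I]-R-(+)-trans-7-OH-PIPAT. […] Ki from iterative nonlinear least-squares curve fitting.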

D(3) dopamine receptor = D(3) dopamine receptor (Homo sapiens, UniProt P35462); experiment: Tested for the inhibitory activity against Dopamine D3 receptor in infected Sf9 cells; assay type: cell-based
Chain of D(3) dopamine receptor (P35462 whole entry): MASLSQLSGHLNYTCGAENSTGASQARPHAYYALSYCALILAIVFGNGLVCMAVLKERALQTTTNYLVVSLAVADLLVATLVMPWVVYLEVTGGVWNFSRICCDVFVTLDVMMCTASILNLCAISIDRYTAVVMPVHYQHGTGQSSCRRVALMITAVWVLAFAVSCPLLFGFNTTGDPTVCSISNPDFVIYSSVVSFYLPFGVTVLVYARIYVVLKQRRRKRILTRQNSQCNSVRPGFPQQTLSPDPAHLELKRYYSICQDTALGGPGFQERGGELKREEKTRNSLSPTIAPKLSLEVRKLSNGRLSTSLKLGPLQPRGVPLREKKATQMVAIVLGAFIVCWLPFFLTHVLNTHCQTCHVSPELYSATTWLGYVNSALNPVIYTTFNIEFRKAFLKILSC
Method in brief: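 Membranes from Sf9 cells infected with AcMNPVrD3, in 50 mM Tris pH 7.4 with 120 mM NaCl, protease inhibitors and BSA 1 mg/mL. Nonspecific binding: 10 μM (+)butaclamol or 1 μM 7-OH-DPAT. Filtration onto PEI-soaked glass fiber, γ counting, LIGAND nonlinear fit.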

[4] = target: T3, 5-hydroxytryptamine receptor 1A (Rattus norvegicus, UniProt P19327); experiment: Tested for the inhibitory activity against 5-hydroxytryptamine 1A receptor in rat hippocampal; assay type: tissue-based, Hippocampus
T3 sequence (P19327 whole entry): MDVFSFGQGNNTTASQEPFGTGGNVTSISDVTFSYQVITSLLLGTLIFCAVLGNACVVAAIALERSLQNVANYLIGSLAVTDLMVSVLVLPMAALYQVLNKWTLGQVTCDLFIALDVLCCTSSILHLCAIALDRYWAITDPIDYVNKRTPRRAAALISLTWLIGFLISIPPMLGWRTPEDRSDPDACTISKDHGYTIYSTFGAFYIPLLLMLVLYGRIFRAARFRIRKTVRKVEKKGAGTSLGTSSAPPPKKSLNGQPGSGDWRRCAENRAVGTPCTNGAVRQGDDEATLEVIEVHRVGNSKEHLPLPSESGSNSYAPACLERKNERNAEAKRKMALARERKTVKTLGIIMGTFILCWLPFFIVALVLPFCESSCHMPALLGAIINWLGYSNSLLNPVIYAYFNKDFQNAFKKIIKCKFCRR
Method in brief: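 Rat hippocampal homogenate in ice-cold 50 mM Tris-HCl pH 7.4, spun at 20000g for 20 min. Pellet lysed in water, preincubated at 37 °C to remove endogenous serotonin, then resuspended in Tris with 2 mM MgCl2. Nonspecific binding: 10 μM 5-HT. Filtration, γ counting, Ki by LIGAND fit.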

[5] = target: T2, Sigma non-opioid intracellular receptor 1; experiment: tested for the inhibitory activity against sigma receptor rat cerebellar; method in brief: as §1

T1 sequence (P14416 whole entry): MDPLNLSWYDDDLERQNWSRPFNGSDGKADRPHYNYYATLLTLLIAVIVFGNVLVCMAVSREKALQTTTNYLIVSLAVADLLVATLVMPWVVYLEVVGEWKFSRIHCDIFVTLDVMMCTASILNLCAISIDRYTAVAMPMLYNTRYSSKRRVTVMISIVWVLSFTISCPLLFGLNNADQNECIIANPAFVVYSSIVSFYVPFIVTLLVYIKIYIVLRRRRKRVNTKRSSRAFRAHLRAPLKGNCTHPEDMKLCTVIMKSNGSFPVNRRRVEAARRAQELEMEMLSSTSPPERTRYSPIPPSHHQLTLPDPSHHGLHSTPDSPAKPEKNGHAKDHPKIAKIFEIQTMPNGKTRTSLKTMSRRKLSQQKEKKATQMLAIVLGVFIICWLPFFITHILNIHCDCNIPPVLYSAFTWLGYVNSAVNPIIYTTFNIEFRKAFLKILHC

Ki [5] [nM] | Compound | Ki (D(2) dopamine receptor [1]) [nM] | Ki [2] [nM] | Ki (D(2) dopamine receptor [3]) [nM] | Ki (D(3) dopamine receptor) [nM] | Ki [4] [nM]
 | CCCN(C/C=C/I)C1CCc2ccc(O)cc2C1 (centres undefined) | 265 | 3.2 | 6.6 |  | 
 | CCCN(C/C=C/I)C1COc2c(O)cccc2C1 (centres undefined) | > 5000 | 492 |  | 31.4 | 1270
 | CCCN(C/C=C/I)C1COc2ccc(O)cc2C1 (centres undefined) | 784 | > 10000 |  | 6.69 | 619
 | CCCN(C/C=C/I)C1CCc2c(O)cccc2C1 (centres undefined) | 324 | 1240 | 3.6 | 0.99 | 47.9
 | CCCN(CCC)C1CCc2ccc(O)cc2C1 (centres undefined) |  | 23.2 |  |  | 
1.68 | Oc1ccc2c(c1)CC(NC/C=C/I)CC2 (centres undefined) |  |  |  | 30.2 | 
 | CCCN(C/C=C/I)C1CCc2cc(O)ccc2C1 (centres undefined) | 547 | 28.4 | 9.7 | 2.2 | 297
